The record followed here is ChEMBL document CHEMBL2331357, “Bioassay-guided isolation of proanthocyanidins with antiangiogenic activities” (J Nat Prod, 2013).

Each structure is given as a SMILES string. Activity calls are given as the source filed them. The calls are words filed in the database; no cut-off is given here. Bounds are passed on as bounds.

Experiment [1] is filed under the species Gallus gallus. Kind of experiment: Antiangiogenic activity in chicken embryo chorioallantoic membrane model assessed as reduction of junction of blood vessels at 10 ug/egg after 4 days. The format is functional, tissue-based. An outline of the steps:
(§1)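 Fertilized chicken eggs incubated at 37 °C, humidified, turned several times; after 4 days a 1 cm2 window opened on the broad side. Test material applied per egg; controls received albumen (100 μL/egg); retinoic acid 2 μg/egg as positive control; at least five eggs per dose. Eggs reincubated two days, then vessels photographed under microscope; branch points compared with albumen controls; mean ± SD of three experiments, Student's t-test.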

Experiment [2] is filed under the species Gallus gallus. Kind of experiment: Antiangiogenic activity in chicken embryo chorioallantoic membrane model assessed as reduction of size of blood vessels at 10 ug/egg after 4 days. In kind it is functional, tissue-based. Put shortly: as §1
Experiment [3] is filed under the species Gallus gallus. The experiment is described as follows: Antiangiogenic activity in chicken embryo chorioallantoic membrane model assessed as reduction of length of blood vessels at 10 ug/egg after 4 days. In kind it is functional, tissue-based. Put shortly: as §1
For experiment [4], the species on record is Gallus gallus. Kind of experiment: Antiangiogenic activity in chicken embryo chorioallantoic membrane model assessed as reduction of number of blood vessels at 10 ug/egg after 4 days. In kind it is functional, tissue-based. Put shortly: as §1
The nature of experiment [5]: Antiangiogenic activity in chicken embryo chorioallantoic membrane model assessed as inhibition of blood vessels growth after 4 days. The format is functional, tissue-based, Gallus gallus. An outline of the steps: as §1
The species entered for experiment [6] is Gallus gallus. The experiment is described as follows: Antiangiogenic activity in chicken embryo chorioallantoic membrane model assessed as inhibition of blood vessels growth at 10 ug/egg after 4 days. In kind it is functional, tissue-based. An outline of the steps: as §1
For experiment [7], the target named is T1, Vascular endothelial growth factor A, long form (Homo sapiens, UniProt P15692).
T1 sequence (P15692 whole entry): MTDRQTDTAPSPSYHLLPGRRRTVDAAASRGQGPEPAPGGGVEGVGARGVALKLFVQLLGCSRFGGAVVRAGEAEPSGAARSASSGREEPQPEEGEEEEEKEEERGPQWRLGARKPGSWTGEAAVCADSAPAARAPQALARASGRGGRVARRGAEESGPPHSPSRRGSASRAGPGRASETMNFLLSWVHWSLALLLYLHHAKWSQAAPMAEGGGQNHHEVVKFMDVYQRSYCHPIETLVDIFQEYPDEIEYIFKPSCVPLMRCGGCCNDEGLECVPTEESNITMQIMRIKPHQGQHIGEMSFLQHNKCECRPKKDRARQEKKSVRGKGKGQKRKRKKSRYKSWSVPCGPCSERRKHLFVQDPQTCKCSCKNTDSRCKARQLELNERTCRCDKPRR
The experiment is described as follows: Binding affinity to recombinant VEGFA (unknown origin) measured for 60 seconds by surface plasmon resonance assay. Put shortly:
(§2)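 Biacore CM5 chip; proteins (100 μg/mL in 10 mM NaOAc, pH 5.0) amine-coupled to 8−12 kRU alongside BSA and unmodified reference surfaces. Compounds from 4 mM DMSO stocks diluted 1:200 in PBS (10 mM NaH2PO4, 150 mM NaCl, pH 7.4; final DMSO 0.5%), 2-fold six-point series typically 0.025−1 μM, triplicate aliquots with buffer blanks. Association and dissociation recorded; thermodynamic KD derived.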
In general terms: Surface plasmon resonance follows binding to a sensor surface in real time, without labels.

The target in experiment [8] is T2, Vascular endothelial growth factor receptor 1 (Homo sapiens, UniProt P17948). The experiment is described as follows: Inhibition of recombinant VEGF-A/VEGFR-1 (unknown origin) interaction after 1 hr by ELISA. An outline of the steps:
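Competitive ELISA: Fc/VEGFR-1 coated at 0.5 μg/mL for 16 h at RT, blocked 3 h with 1% BSA. PlGF-1 (5 ng/mL) or VEGF-A (10 ng/mL) in PBS with 0.1% BSA, 5 mM EDTA, 0.004% Tween 20 added with DMSO-dissolved compound, 1 h 37 °C then 1 h RT. Biotinylated anti-ligand antibody, avidin–biotin-HRP, o-phenylenediamine/H2O2 detection at 490 nm; triplicate points, repeated twice.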
(In general: In an ELISA, binding on a coated surface is turned into a signal by an enzyme label.)

Experiment [9] deals with T2, Vascular endothelial growth factor receptor 1. The experiment is described as follows: Inhibition of recombinant PlGF-1/VEGFR-1 (unknown origin) interaction after 1 hr by ELISA.
In a further experiment the target is T3, Placenta growth factor (Homo sapiens, UniProt P49763).
T3 sequence (P49763 whole entry): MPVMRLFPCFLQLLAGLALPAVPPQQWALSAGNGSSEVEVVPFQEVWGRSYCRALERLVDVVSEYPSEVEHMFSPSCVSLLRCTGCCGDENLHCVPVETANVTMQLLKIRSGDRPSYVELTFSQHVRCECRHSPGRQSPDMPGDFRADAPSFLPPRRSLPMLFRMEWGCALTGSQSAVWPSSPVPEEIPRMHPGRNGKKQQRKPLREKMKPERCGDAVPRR
Kind of experiment: Binding affinity to recombinant PIGF1 (unknown origin) measured for 60 seconds by surface plasmon resonance assay. Put shortly:
as §2

The test system of the next experiment is Jurkat. The experiment is described as follows: Cytotoxicity against human Jurkat cells after 24 to 72 hrs by MTT assay. In kind it is cell-based. An outline of the steps: (§3)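 Cells kept in DMEM with 10% FBS, 2 mM L-glutamine, penicillin/streptomycin, 37 °C, 5% CO2, subcultured every two days. Seeded at 1 × 10^4 cells/well and grown without or with various compound concentrations; cell number quantified by MTT conversion at 24, 48 and 72 h. IC50 from at least two independent experiments in triplicate.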
A general note: Formazan colour is commonly taken as a measure of viable cells.

The next experiment has as its system MCF7. The experiment is described as follows: Cytotoxicity against human MCF7 cells after 24 to 72 hrs by MTT assay. The format is cell-based. An outline of the steps: as §3
Experiment [10] is filed under the species Gallus gallus. Kind of experiment: Antiangiogenic activity in chicken embryo chorioallantoic membrane model assessed as reduction of capillary formation at 2 ug/egg after 4 days. The format is functional, tissue-based. An outline of the steps: as §1
Experiment [11] is filed under the species Gallus gallus. Kind of experiment: Antiangiogenic activity in chicken embryo chorioallantoic membrane model assessed as inhibition of blood vessels growth at 2 ug/egg after 4 days. In kind it is functional, tissue-based. Put shortly:
as §1

T2 sequence (P17948 whole entry): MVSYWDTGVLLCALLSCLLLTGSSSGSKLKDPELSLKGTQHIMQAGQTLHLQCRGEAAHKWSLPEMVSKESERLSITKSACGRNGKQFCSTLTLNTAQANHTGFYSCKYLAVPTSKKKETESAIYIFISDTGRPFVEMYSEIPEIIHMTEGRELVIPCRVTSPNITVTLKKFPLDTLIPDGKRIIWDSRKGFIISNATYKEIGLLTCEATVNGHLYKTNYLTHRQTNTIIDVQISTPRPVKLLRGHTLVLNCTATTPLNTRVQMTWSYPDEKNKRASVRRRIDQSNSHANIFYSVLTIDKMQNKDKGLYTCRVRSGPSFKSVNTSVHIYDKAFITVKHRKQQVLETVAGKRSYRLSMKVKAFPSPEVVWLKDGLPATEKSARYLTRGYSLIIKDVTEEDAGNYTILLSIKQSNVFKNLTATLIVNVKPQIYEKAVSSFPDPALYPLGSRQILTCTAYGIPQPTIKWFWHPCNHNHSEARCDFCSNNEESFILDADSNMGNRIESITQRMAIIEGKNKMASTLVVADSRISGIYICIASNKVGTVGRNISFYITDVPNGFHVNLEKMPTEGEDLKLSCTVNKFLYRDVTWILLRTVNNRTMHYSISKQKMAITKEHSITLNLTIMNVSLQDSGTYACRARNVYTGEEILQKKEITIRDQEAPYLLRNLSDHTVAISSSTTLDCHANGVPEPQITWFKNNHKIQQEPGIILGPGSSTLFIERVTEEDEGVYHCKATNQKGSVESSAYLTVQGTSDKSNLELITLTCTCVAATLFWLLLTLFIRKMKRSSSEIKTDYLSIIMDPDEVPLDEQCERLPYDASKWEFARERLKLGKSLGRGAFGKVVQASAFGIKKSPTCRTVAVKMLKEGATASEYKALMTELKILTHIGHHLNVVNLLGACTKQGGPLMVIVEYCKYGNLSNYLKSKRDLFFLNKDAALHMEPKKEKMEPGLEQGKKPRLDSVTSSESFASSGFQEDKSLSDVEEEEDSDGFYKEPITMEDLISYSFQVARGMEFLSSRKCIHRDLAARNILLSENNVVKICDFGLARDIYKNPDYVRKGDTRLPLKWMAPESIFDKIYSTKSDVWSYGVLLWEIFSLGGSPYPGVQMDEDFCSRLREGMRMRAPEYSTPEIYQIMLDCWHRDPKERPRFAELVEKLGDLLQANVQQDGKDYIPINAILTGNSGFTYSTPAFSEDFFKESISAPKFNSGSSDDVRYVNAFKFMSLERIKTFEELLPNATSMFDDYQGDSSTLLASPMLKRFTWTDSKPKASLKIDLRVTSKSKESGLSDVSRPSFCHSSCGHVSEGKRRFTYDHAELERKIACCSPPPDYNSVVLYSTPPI

Consider `Oc1ccc([C@@H]2C[C@@H](c3c(O)cc(O)c4c3O[C@H](c3ccc(O)cc3)[C@@H](O)C4)c3c(O)cc(O)cc3O2)cc1`, for which the result in the experiment filed under Gallus gallus [1], in the experiment filed under Gallus gallus [2], in the experiment listed under Gallus gallus [3] and in the experiment filed under Gallus gallus [4] was Active. Also, the IC50 was 9.79 µg in [5]; 50 µM in experiment [8]; 15 µM in experiment [9]; over 70 µM with Jurkat; over 70 µM in the experiment with MCF7. The growth inhibition (GI) in the experiment filed under Gallus gallus [6] is 56.2%. The dissociation constant Kd – broadly, the equilibrium constant for the complex coming apart – in experiment [7] (read-out: Kd) came to 0.016 µM; at Placenta growth factor (read-out: Kd) it was 0.011 µM.
On to `Oc1ccc([C@H]2Oc3c(c(O)cc4c3[C@H]3c5c(O)cc(O)cc5O[C@@](c5ccc(O)c(O)c5)(O4)[C@@H]3O)C[C@@H]2O)cc1` [GERANIN B], for which the dissociation constant (Kd) is 0.048 µM in [7] (read-out: Kd) and 0.023 µM on Placenta growth factor (read-out: Kd). Moreover, the figures for the IC50 (in experiment [8]; in the experiment on Jurkat; in the experiment on MCF7) were 65 µM, over 70 µM and over 70 µM, respectively.
`Oc1cc(O)c2c(c1)O[C@@]1(c3ccc(O)c(O)c3)Oc3cc(O)c4c(c3[C@@H]2[C@H]1O)O[C@H](c1ccc(O)c(O)c1)[C@@H](O)C4` [PROANTHOCYANIDIN A1]: the dissociation constant (Kd) in experiment [7] (read-out: Kd) was 0.476 µM; at Placenta growth factor (read-out: Kd) it was 0.394 µM. The IC50 with Jurkat and in the experiment on MCF7 was over 70 µM in each case.
`O=c1cc(-c2ccc(O)c(-c3c(O)cc(O)c4c(=O)cc(-c5ccc(O)cc5)oc34)c2)oc2cc(O)cc(O)c12` [AMENTOFLAVONE]: the figures for the Kd (in [7] (read-out: Kd); on Placenta growth factor (read-out: Kd)) were 0.0165 µM and 0.0082 µM, respectively.
Consider `CC1=C(/C=C/C(C)=C/C=C/C(C)=C/C(=O)O)C(C)(C)CCC1`, for which the result in the experiment listed under Gallus gallus [10] was Active. The growth inhibition (GI) in the experiment filed under Gallus gallus [11] came out at 75.5%.
Consider `Oc1ccc([C@@H]2C[C@@H](c3c(O)cc(O)c4c3O[C@H](c3ccc(O)cc3)[C@H](O)C4)c3c(O)cc(O)cc3O2)cc1`, for which the Kd result (in experiment [7]; at Placenta growth factor) was “Not Active” in each case. Besides, the IC50 in the experiment on Jurkat and in the experiment with MCF7 was over 70 µM in each case.
`Oc1cc(O)c2c(c1)O[C@@]1(c3ccc(O)c(O)c3)Oc3cc(O)c4c(c3[C@@H]2[C@H]1O)O[C@H](c1ccc(O)c(O)c1)[C@H](O)C4` [PROANTHOCYANIDIN A2]: the Kd entry (in [7]; on Placenta growth factor) was “Not Active” throughout. Further, the IC50 in the experiment on Jurkat and with MCF7 was over 70 µM throughout.
